Data on two compounds can be found in ChEMBL document CHEMBL1125894, “Dual-action cephalosporins: cephalosporin 3'-quaternary ammonium quinolones” (1991).

In brackets after ≈: the same amount, converted by molar mass.

Test [1] relates to Escherichia coli. In words: In vivo activity in murine against Escherichia coli 257 infection after sc administration. To be noted: Escherichia coli, sc; read-out: ED50. In kind it is functional. The essentials: (§1)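 Mouse protection test in CD1 Swiss albino mice (18–20 g). Mice were infected intraperitoneally with 0.5 mL of a diluted bacterial suspension, then treated within 5 min with one 1.0 mL subcutaneous dose at the dorsal base of the neck. Doses ranged from 0.05 to 250 mg/kg, with six mice per group. ED50 was calculated by the Reed–Muench method.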

Test [2] relates to Streptococcus pyogenes. The test can be described thus: In vivo activity in murine against Streptococcus pyogenes 4 infection after sc administration. In kind it is functional. The essentials:
as §1

The target in test [3] is T1, Penicillin-binding protein 1B (Escherichia coli K-12) (UniProt P02919).
T1 sequence (whole entry): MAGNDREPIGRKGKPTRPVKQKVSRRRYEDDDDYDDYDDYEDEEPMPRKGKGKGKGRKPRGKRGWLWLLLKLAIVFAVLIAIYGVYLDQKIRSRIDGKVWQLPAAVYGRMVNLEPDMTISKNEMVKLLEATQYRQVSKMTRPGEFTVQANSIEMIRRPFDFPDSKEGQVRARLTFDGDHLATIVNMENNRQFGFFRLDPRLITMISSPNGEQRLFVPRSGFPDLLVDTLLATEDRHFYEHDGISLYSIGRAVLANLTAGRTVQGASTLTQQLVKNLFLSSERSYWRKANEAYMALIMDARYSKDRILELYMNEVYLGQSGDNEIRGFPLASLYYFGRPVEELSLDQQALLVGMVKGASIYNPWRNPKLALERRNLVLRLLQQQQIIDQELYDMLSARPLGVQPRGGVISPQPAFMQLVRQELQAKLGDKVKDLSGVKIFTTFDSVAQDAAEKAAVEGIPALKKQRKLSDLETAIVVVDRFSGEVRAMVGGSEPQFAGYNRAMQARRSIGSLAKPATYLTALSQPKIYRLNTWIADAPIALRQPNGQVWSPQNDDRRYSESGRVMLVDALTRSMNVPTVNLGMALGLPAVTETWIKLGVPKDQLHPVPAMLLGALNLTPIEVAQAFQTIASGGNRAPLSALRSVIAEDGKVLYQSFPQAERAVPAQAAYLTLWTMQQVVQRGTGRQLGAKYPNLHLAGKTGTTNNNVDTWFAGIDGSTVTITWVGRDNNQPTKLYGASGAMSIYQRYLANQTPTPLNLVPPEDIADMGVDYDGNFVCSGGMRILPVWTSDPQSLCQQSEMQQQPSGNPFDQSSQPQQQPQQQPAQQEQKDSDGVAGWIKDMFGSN
The test can be described thus: Concentration required for 90% inhibition against 90 kDa penicillin-binding protein 1b binding using [14C]-Pen G as the radioligand. In a few lines: (§2)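 Solubilized membranes from sonicated E. coli DC-0 were used. PBP binding was measured as inhibition of [14C]penicillin G binding to each PBP.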

The test system of test [4] is Enterobacter cloacae. The test can be described thus: In vitro antibacterial activity against Enterobacter cloacae P99. In kind it is functional. The essentials: (§3)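 Serial 2-fold dilutions in the NCCLS broth microdilution method for aerobic nonfastidious organisms, with an 18-h incubation. The value is reported as the minimum inhibitory concentration (MIC).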
In test [5] the test system is Streptococcus pyogenes. In words: In vitro antibacterial activity against Streptococcus pyogenes 4. In kind it is functional. The essentials: (§4)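 Broth macrodilution with serial 2-fold dilutions in cation-supplemented Mueller-Hinton broth containing 10% goat serum. The value is reported as the MIC.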
Test [6] deals with Pseudomonas aeruginosa. In words: In vivo activity in murine against Pseudomonas aeruginosa 5712 infection after sc administration. In kind it is functional. To be noted: Pseudomonas aeruginosa, sc; read-out: ED50. In a few lines: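 Mouse protection test in CD1 Swiss albino mice (18–20 g) infected intraperitoneally with 0.5 mL of diluted P. aeruginosa suspension. Mice received 1.0 mL subcutaneously at the neck base within 5 min of infection and a second treatment 3 h after infection. Doses ranged from 0.05 to 250 mg/kg, with six mice per group. ED50 was calculated by the Reed–Muench method.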

Test [7] deals with Serratia marcescens. The test can be described thus: In vitro antibacterial activity against Serratia marcescens SM. In kind it is functional. In a few lines:
as §3

In test [8] the test system is Escherichia coli. The test can be described thus: In vitro antibacterial activity against Escherichia coli 257. In kind it is functional. The essentials: as §3
The subject of test [9] is Serratia marcescens. In words: In vivo activity in murine against Serratia marcescens SM infection after sc administration. In kind it is functional. The essentials: as §1
Test [10] has as its system Pseudomonas aeruginosa. In words: In vitro antibacterial activity against Pseudomonas aeruginosa 5712. In kind it is functional. In a few lines: as §3
The subject of test [11] is Enterobacter cloacae. In words: In vitro antibacterial activity against Enterobacter cloacae 5699. In kind it is functional. The essentials: as §3
Test [12] deals with Klebsiella pneumoniae. The test can be described thus: In vitro antibacterial activity against Klebsiella pneumoniae A. In kind it is functional. In a few lines: as §3
Test [13] relates to Citrobacter freundii. The test can be described thus: In vitro antibacterial activity against Citrobacter freundii BS 16. In kind it is functional. The essentials:
as §3

In test [14] the test system is Streptococcus pneumoniae. In words: In vitro antibacterial activity against Streptococcus pneumoniae 6301. In kind it is functional. The essentials: as §4
For test [15], the system named is Streptococcus pneumoniae. In words: In vivo activity in murine against Streptococcus pneumoniae 6301 infection after sc administration. In kind it is functional. In a few lines:
as §1

For test [16], the system named is Escherichia coli. In words: Antibacterial activity against Escherichia coli DC-O. In kind it is functional. In a few lines: as §3
The test system of test [17] is Staphylococcus aureus. The test can be described thus: In vitro antibacterial activity against Staphylococcus aureus Smith(MS). In kind it is functional. In a few lines: (§5)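 Staphylococci were tested by the standard agar dilution procedure using serial 2-fold dilutions of agent. The value is reported as the MIC.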
Test [18] relates to Escherichia coli. In words: Concentration required for 90% inhibition against 60 kDa penicillin-binding protein 3 binding using [14C]-Pen G as the radioligand. The essentials:
as §2

For test [19], the target named is T2, Penicillin-binding protein 1A (Escherichia coli K-12) (UniProt P02918).
T2 sequence (whole entry): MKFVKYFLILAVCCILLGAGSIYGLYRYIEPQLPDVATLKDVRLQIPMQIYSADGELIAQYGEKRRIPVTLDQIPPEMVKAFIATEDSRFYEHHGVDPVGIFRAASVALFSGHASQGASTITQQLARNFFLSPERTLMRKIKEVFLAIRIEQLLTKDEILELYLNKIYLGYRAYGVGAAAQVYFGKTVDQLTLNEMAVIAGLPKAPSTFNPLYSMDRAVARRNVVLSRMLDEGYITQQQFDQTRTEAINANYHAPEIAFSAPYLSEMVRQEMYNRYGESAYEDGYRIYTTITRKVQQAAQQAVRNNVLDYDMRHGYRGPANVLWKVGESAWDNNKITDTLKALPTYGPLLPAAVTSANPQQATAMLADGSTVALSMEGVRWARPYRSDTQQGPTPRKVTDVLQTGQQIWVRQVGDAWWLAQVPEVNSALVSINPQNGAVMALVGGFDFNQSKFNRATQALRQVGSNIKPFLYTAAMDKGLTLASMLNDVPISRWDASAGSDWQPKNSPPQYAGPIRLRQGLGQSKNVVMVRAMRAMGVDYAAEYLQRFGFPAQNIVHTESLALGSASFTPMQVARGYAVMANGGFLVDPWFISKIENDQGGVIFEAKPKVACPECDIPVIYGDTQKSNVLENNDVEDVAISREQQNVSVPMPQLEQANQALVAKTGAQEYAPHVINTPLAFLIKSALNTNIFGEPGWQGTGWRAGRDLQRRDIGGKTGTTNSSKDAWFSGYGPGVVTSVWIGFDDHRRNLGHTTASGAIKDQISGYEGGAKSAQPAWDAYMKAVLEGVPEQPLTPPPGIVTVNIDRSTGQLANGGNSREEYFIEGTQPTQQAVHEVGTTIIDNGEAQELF
The test can be described thus: Concentration required for 90% inhibition against 90 kDa penicillin-binding protein 1a binding using [14C]-Pen G as the radioligand. In a few lines:
as §2

Test [20] has as its system Staphylococcus aureus. In words: In vitro antibacterial activity against Staphylococcus aureus 95(MR). In kind it is functional. In a few lines: as §5
For test [21], the target named is T3, Peptidoglycan D,D-transpeptidase MrdA (Escherichia coli K-12) (UniProt P0AD65).
T3 sequence (whole entry): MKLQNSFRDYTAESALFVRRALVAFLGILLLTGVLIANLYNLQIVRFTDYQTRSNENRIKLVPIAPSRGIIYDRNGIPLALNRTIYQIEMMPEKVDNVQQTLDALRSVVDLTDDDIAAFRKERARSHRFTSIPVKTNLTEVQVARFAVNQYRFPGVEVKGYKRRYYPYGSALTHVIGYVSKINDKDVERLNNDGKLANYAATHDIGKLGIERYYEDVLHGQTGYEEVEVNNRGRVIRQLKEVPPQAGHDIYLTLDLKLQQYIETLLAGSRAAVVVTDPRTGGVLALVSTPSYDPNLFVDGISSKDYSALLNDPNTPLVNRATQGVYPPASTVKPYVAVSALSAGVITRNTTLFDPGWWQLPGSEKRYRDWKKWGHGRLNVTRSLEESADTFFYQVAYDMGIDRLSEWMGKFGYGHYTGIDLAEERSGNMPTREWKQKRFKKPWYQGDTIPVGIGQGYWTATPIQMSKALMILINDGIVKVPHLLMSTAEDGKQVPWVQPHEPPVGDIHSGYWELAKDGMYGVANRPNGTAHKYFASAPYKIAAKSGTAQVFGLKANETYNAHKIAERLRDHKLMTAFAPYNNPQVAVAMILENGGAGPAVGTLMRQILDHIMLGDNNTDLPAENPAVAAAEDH
The test can be described thus: Concentration required for 90% inhibition against 66 kDa penicillin-binding protein 2 binding using [14C]-Pen G as the radioligand. In a few lines:
as §2

For test [22], the system named is Citrobacter freundii. The test can be described thus: In vivo activity in murine against Citrobacter freundii BS#16 infection after sc administration. In kind it is functional. The essentials: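 CD1 Swiss albino mice (18–20 g) infected intraperitoneally with 0.5 mL diluted bacterial culture suspension. Single subcutaneous treatment within 5 min, 1.0 mL at dorsal base of neck, serial dilutions spanning 0.05–250 mg/kg. Six mice per treatment and control group. ED50 (50% protective dose) derived by Reed and Muench method.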

Test [23] deals with Staphylococcus aureus. The test can be described thus: In vivo activity in murine against Staphylococcus aureus 753(MR) infection after sc administration. In kind it is functional. The essentials: as §1
Test [24] deals with Staphylococcus aureus. The test can be described thus: In vivo activity in murine against Staphylococcus aureus Smith (MS) infection after sc administration. In kind it is functional. In a few lines: as §1
In test [25] the test system is Enterobacter cloacae. In words: In vivo activity in murine against Enterobacter cloacae 5699 infection after sc administration. In kind it is functional. The essentials:
as §1

The subject of test [26] is Klebsiella pneumoniae. In words: In vivo activity in murine against Klebsiella pneumoniae A infection after sc administration. In kind it is functional. The essentials:
as §1

For `CO/N=C(\C(=O)N[C@@H]1C(=O)N2C(C(=O)O)=C(COC(C)=O)CS[C@H]12)c1csc(N)n1` [CEFOTAXIME], the ED50 with Escherichia coli [1] is 0.37 mg/kg; in the test on Streptococcus pyogenes [2] it was 7 mg/kg; in the test with Pseudomonas aeruginosa [6], above 250 mg/kg; in the test with Serratia marcescens [9] it was above 50 mg/kg; with Streptococcus pneumoniae [15], 90 mg/kg. Moreover, the Concentration in test [3] amounted to 0.5 µg/mL; in the test with Escherichia coli [18] it was 0.1 µg/mL; in test [19], 0.1 µg/mL; in test [21] it was 100 µg/mL. In addition, the MIC in the test on Enterobacter cloacae [4] was 64 µg/mL (≈ 141 µM); with Streptococcus pyogenes [5] it was below 0.008 µg/mL; in the test with Serratia marcescens [7], 0.25 µg/mL (≈ 0.549 µM); against Escherichia coli [8], 0.031 µg/mL (≈ 0.0681 µM); in the test with Pseudomonas aeruginosa [10] it was 64 µg/mL (≈ 141 µM); with Enterobacter cloacae [11], 0.125 µg/mL (≈ 0.274 µM). In addition, the MIC was found to be 0.031 µg/mL (≈ 0.0681 µM) in the test on Klebsiella pneumoniae [12]; 128 µg/mL (≈ 281 µM) against Citrobacter freundii [13]; 0.016 µg/mL (≈ 0.0351 µM) against Streptococcus pneumoniae [14]; 0.06 µg/mL (≈ 0.132 µM) in the test with Escherichia coli [16]; 1 µg/mL (≈ 2.2 µM) against Staphylococcus aureus [17]; 128 µg/mL (≈ 281 µM) in the test with Staphylococcus aureus [20].
Turning to `CC(C)(O/N=C(\C(=O)N[C@@H]1C(=O)N2C(C(=O)[O-])=C(C[n+]3ccccc3)CS[C@H]12)c1csc(N)n1)C(=O)O` [CEFTAZIDIME], the ED50 is below 0.5 mg/kg with Escherichia coli [1]; 22 mg/kg in the test on Citrobacter freundii [22]; 12 mg/kg with Streptococcus pyogenes [2]; 217 mg/kg in the test with Pseudomonas aeruginosa [6]; 62 mg/kg in the test on Staphylococcus aureus [23]; 67 mg/kg in the test with Serratia marcescens [9]. In addition, the ED50 in the test on Staphylococcus aureus [24] was below 2 mg/kg; in the test with Enterobacter cloacae [25], 25 mg/kg; with Streptococcus pneumoniae [15], 3 mg/kg; in the test on Klebsiella pneumoniae [26] it was below 2 mg/kg.
